Source: PubChem BioAssay
Most compounds without a hit are left out; they make up all but 3% or so of the library.
beta cell repl – inducers of MIN6 beta-cell proliferation, primary screen, ATP luminescence, uHTS. MIN6 cells proliferation, ATPlite luminescence, 48 h; cells starved in 0.2% serum; 100% = growth in 10% serum. proliferation, % at 10 µM. 330,000 compounds, 0.29% hits. AID 2380, 2010;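 active = compounds whose signal lies at least 3.5 SD above the mean of all wells on their plate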;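 also: 0% = DMSO-treated cells in low-serum medium and 100% = 10% serum control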
Exocytosis inh – LAMP-1 surface exposure blockers, TALL-104 cells – cell-based, flow cytometry, MLPCN library, primary screen. TALL-104 LAMP-1 surface exposure; cells stimulated with thapsigargin and PMA. inhibition, % at 10 µM. 360,000 compounds, 0.66% hits;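 active = inhibition above about 55%, limit read from the data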
Apaf1 inhib – inhibitors of human Apaf-1 apoptosome, primary screen, biochemical, DEVD-Rh110 fluorescence, uHTS. Apoptotic protease-activating factor 1 (Homo sapiens), O14727. reconstituted apoptosome caspase-3 activity. inhibition, % at 20 µM. 330,000 compounds, 0.71% hits. AID 489030, 2010; active = inhibition of at least 40% at 20 µM;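 also: plate controls were DMSO wells for no effect and DEVD-CHO caspase inhibitor wells for full effect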
Target sequence (O14727 whole entry, looked up): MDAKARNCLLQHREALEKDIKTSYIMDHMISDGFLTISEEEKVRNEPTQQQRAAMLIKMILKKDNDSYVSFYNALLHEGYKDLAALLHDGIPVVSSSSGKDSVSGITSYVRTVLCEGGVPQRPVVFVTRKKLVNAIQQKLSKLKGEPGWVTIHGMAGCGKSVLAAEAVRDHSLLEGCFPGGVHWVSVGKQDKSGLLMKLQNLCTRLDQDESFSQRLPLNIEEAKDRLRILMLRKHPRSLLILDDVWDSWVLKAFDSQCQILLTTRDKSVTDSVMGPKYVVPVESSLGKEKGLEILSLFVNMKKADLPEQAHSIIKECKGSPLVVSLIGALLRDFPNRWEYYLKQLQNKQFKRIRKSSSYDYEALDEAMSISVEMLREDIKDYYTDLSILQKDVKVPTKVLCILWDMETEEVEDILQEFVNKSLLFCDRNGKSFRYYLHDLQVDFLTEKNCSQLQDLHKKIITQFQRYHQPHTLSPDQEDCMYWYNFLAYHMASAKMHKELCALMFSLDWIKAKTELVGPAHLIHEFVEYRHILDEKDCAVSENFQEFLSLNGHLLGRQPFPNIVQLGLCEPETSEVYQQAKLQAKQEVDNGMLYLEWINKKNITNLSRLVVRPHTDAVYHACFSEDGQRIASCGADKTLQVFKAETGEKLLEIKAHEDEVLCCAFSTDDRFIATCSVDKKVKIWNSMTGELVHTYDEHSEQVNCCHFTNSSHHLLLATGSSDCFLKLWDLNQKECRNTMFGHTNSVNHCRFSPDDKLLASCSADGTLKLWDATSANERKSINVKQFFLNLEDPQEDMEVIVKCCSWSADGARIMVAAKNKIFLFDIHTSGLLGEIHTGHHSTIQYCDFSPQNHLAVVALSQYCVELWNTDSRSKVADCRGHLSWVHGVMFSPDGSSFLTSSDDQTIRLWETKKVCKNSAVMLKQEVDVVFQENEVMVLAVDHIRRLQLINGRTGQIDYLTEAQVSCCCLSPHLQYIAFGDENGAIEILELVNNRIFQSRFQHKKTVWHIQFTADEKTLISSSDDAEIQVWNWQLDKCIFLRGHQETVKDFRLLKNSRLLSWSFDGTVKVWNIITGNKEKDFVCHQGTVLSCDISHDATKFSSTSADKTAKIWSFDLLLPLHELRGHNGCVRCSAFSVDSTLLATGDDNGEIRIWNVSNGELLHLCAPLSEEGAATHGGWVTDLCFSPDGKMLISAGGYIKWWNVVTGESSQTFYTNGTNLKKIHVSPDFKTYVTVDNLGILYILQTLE
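Material: cell-free apoptosome with Apaf-1, procaspase-3 and caspase-9; Buffer or medium: Hepes pH 7.5 with detergent and BSA; Reagent: cytochrome c trigger plus (Z-DEVD)2-Rh110 caspase-3 substrate; Times: compound with Apaf-1, dATP, procaspase-3 30 min, then 50 min reaction, room temperature; Technique: Rh110 fluorescence intensity.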
MPTP block – mitochondrial permeability transition pore inhibitors, primary screen, biochemical, isolated mouse mitochondria, absorbance; Ca2+ swelling absorbance, 30 min; 360,000 compounds, 1.4% hits; AID 602449, 2012; inhibition, % at 10 µM;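 active = inhibition of 50% or more, scaled per plate between neutral and stimulator controls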;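 also: 0% = DMSO wells given calcium and 100% = 1 mM EGTA wells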
UBC13 inh – UBC13 polyubiquitin chain formation inhibitors, primary screen, biochemical, TR-FRET, uHTS. inhibition, % at 20 µM. AID 485273, 2010. 330,000 compounds, 0.47% hits. Ubiquitin-conjugating enzyme E2 N (Homo sapiens), P61088; in the data active = inhibition above about 45%, passing the limit was not always enough
iPSC survival up – enhancers of single-cell hiPSC survival, primary screen, ATPlite luminescence; 100% = ROCK inhibitor wells, 0% = DMSO; survival enhancement, % at 20 µM; 360,000 compounds, 0.044% hits; in the data active = survival enhancement above about 18%;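 also: cells exposed to compounds for 16 hours before the ATP read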
Casp3 counter – CASP3 inhibitor validation, counterassay for project on UBE2N polyubiquitination blockers, biochemical, one dose; 1,400 compounds, 4% hits; inhibition, % at 20 µM; shares compounds with UBC13 inh; AID 488856, 2010; Recombinant caspase-3, Caspase-Glo 3/7 luminescence, 60 min;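 active = mean inhibition across replicates above about 26%, limit read from the data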;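 also: plate controls were DMSO with caspase-3 for no effect and DMSO wells lacking enzyme for full effect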
UBC13 conf – UBC13 polyubiquitination inhibitors, single-point retest, confirmation, biochemical, TR-FRET, single concentration. shares compounds with UBC13 inh. inhibition, % at 10 µM. 1,400 compounds, 68% hits. AID 488859, 2010; in the data active = inhibition above about 45%
An asterisk follows results filed as active.

`CCc1ccc(OCC(=O)NNC(=O)c2cnccn2)c(Br)c1` gave beta cell repl -3, Exocytosis inh -10, Apaf1 inhib 3, MPTP block -1, UBC13 inh 53*, iPSC survival up 0, Casp3 counter 4 and UBC13 conf 41.
`O=C(NCc1ccccc1)C(c1cccc2ccccc12)n1c(=O)c(-c2ccccc2)nc2ccccc21` (configuration not stated) gave Exocytosis inh -2 and MPTP block -1.
Screening CCOc1ccccc1NC(=O)COc1cccnc1[N+](=O)[O-] returned beta cell repl -1, Exocytosis inh 3, Apaf1 inhib -3, MPTP block -1, UBC13 inh 51*, iPSC survival up 2, Casp3 counter 3 and UBC13 conf 38.
For Cc1ccc2c(c1)c1nc3ccccc3nc1n2C the results were beta cell repl -3, Exocytosis inh -6, Apaf1 inhib -14, MPTP block 0, UBC13 inh 53*, iPSC survival up -1, Casp3 counter 8 and UBC13 conf 16.
For Cc1cc(C)cc(OCC(=O)NNC(=S)NC(=O)C2CC2)c1 the results were beta cell repl -3, Exocytosis inh 2, Apaf1 inhib 2, MPTP block 0, UBC13 inh 83*, iPSC survival up 0, Casp3 counter 4 and UBC13 conf 104*.
NC(=O)c1nsc(C(=O)N(c2ccc(F)cc2)C(C(=O)NCC2CCCO2)c2c[nH]c3ccccc23)c1N (configuration not stated) was read as beta cell repl -2, Exocytosis inh -7, Apaf1 inhib 18, MPTP block -3, UBC13 inh 63*, iPSC survival up -1, Casp3 counter 2 and UBC13 conf 64*.
Screening Cc1cccc(NC(=O)CSc2nnc(CCC(=O)Nc3ccc(C)c(Cl)c3)n2C)c1 returned beta cell repl -5, Exocytosis inh -3, Apaf1 inhib -10, MPTP block 0, UBC13 inh 9 and iPSC survival up -1.
Screening C[C@H]1CN([C@@H](C)CO)C(=O)CCCn2cc(nn2)CO[C@@H]1CN(C)C(=O)NC1CCCCC1 returned Exocytosis inh 0, MPTP block -1 and iPSC survival up -1.
`O=C(COC(=O)/C=C/c1ccccc1[N+](=O)[O-])NCc1ccco1` gave beta cell repl -2, Exocytosis inh 4, Apaf1 inhib -2, MPTP block -1, UBC13 inh 15 and iPSC survival up 0.
`CCOC(=O)C1(Cc2ccccc2)CCN(Cc2cnn(CC)c2)CC1` gave beta cell repl -2, Exocytosis inh 0, Apaf1 inhib 1, MPTP block 3, UBC13 inh -2 and iPSC survival up 4.
O=C(CSCc1ccc([N+](=O)[O-])cc1)Nc1ccccc1C(=O)O was read as beta cell repl -4, Exocytosis inh 1, Apaf1 inhib 3, MPTP block 0, UBC13 inh -9 and iPSC survival up 0.
Cc1cc(N2CCN(C)CC2)nc2ccc(NC(=S)N3CCN(c4ccc(F)cc4)CC3)cc12 was read as beta cell repl -6, Exocytosis inh 30, Apaf1 inhib -6, MPTP block 0, UBC13 inh 47*, iPSC survival up -1, Casp3 counter -3 and UBC13 conf 38.
`O=C(Nc1ccc(F)cc1)Nc1cnccn1` gave beta cell repl -3, Exocytosis inh 0, Apaf1 inhib 10, MPTP block -1, UBC13 inh -4 and iPSC survival up 0.
For O=C(CCCn1c(=O)c2ccccc2n(Cc2cccc(F)c2)c1=O)NC1CCN(Cc2ccccc2)CC1 the results were beta cell repl -4, Apaf1 inhib -16, UBC13 inh 100*, Casp3 counter 4 and UBC13 conf 112*.
For COc1ccc(C(=O)Nn2c(SCC(=O)NCC3CCCO3)nc3ccccc3c2=O)cc1 (configuration not stated) the results were beta cell repl -5, Exocytosis inh 0, Apaf1 inhib 1, MPTP block -1, UBC13 inh 58*, iPSC survival up -4, Casp3 counter 71* and UBC13 conf 48*.
For COCCNC(=O)C1CCCN(C(=O)c2nc(C)oc2C)CC1 (configuration not stated) the results were Exocytosis inh -7, MPTP block 0 and iPSC survival up 4.
Screening COc1ccc(S(=O)(=O)Nc2ccc(C)cn2)cc1 returned beta cell repl -2, Exocytosis inh 2, Apaf1 inhib -1, MPTP block 2, UBC13 inh 46*, iPSC survival up 0, Casp3 counter -2 and UBC13 conf -3.
O=C(CSc1nc2ccccc2c(=O)n1-c1ccccc1F)Nc1ccc2c(c1)CCC2 was read as beta cell repl -3, Exocytosis inh -1, Apaf1 inhib 11, MPTP block 5, UBC13 inh 4 and iPSC survival up -2.
COc1ccc(-c2cc(C3CCN(c4cc(Cl)nc(N)n4)CC3)[nH]n2)cc1 was read as beta cell repl -6, Exocytosis inh 0, Apaf1 inhib 30, MPTP block 31, UBC13 inh 46*, iPSC survival up 0, Casp3 counter 0 and UBC13 conf 46*.
Screening Nc1nc(N)nc(-c2cc(C(F)(F)F)ccc2Cl)n1 returned beta cell repl 4, Exocytosis inh 38, Apaf1 inhib 5, MPTP block 0, UBC13 inh 51*, iPSC survival up -2, Casp3 counter 0 and UBC13 conf -1.
